Experiment [1] deals with Plasmodium falciparum. In words: […] antimalarial activity against Plasmodium falciparum W-2. It counts as functional, organism-based.
Experiment [2] deals with Mus musculus. In words: Mean survival time of the treated mice (Mus musculus) beyond that of the control animals against Plasmodium berghei at dose 640(mg/kg); Survival beyond 60 days is considered curative. It counts as functional.
Experiment [3] deals with Mus musculus. In words: Mean survival time of the treated mice (Mus musculus) beyond that of the control animals against Plasmodium berghei at dose 80(mg/kg). It counts as functional.
The test system of experiment [4] is Plasmodium falciparum. As to the kind of experiment: […] antimalarial activity against Plasmodium falciparum D6. It counts as functional, organism-based.
A short description of experiment [5]: Resistance index is defined as the ratio of IC50 of Plasmodium falciparum(W-2) clone to IC50 of Plasmodium falciparum(D6) clone. The class given is functional. In a few lines: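 Ratio of IC50 W-2 to IC50 D-6 for P. falciparum. […] Activity is read as inhibition of tritiated hypoxanthine uptake.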
In experiment [6] the test system is Plasmodium berghei. In words: […] antimalarial activity against drug-resistant Plasmodium berghei KBG173. The class given is functional.
Experiment [7] has as its system Mus musculus. In words: Mean survival time of the treated mice (Mus musculus) beyond that of the control animals against Plasmodium berghei at dose 40(mg/kg). The class given is functional.
In experiment [8] the test system is Mus musculus. As to the kind of experiment: Mean survival time of the treated mice (Mus musculus) beyond that of the control animals against Plasmodium berghei at dose 320(mg/kg). The class given is functional.
In experiment [9] the test system is Mus musculus. In words: Mean survival time of the treated mice (Mus musculus) beyond that of the control animals against Plasmodium berghei at dose 160 mg/kg). The class given is functional.
In experiment [10] the test system is Mus musculus. As to the kind of experiment: Mean survival time of the treated mice (Mus musculus) beyond that of the control animals against Plasmodium berghei at dose 20(mg/kg). It counts as functional.
Experiment [11] concerns Mus musculus. As to the kind of experiment: Mean survival time of the treated mice (Mus musculus) beyond that of the control animals against Plasmodium berghei at dose 20(mg/kg); Experiment I. The class given is functional.
Experiment [12] deals with Mus musculus. In words: Mean survival time of the treated mice (Mus musculus) beyond that of the control animals against Plasmodium berghei at dose 160 (mg/kg); Experiment I. It counts as functional.
For experiment [13], the system named is Mus musculus. As to the kind of experiment: Mean survival time of the treated mice (Mus musculus) beyond that of the control animals against Plasmodium berghei at dose 160 (mg/kg); Experiment II; active (A). The class given is functional.
Experiment [14] concerns Mus musculus. As to the kind of experiment: Mean survival time of the treated mice (Mus musculus) beyond that of the control animals against Plasmodium berghei at dose 40(mg/kg); Experiment II. It counts as functional.
Experiment [15] concerns Mus musculus. In words: Mean survival time of the treated mice (Mus musculus) beyond that of the control animals against Plasmodium berghei at dose 640(mg/kg); Experiment II; Survival beyond 60 days is considered curative (C). It counts as functional.
The test system of experiment [16] is Mus musculus. As to the kind of experiment: Mean survival time of the treated mice (Mus musculus) beyond that of the control animals against Plasmodium berghei at dose 80(mg/kg); Experiment II. It counts as functional.
Experiment [17] concerns Mus musculus. As to the kind of experiment: Mean survival time of the treated mice (Mus musculus) beyond that of the control animals against Plasmodium berghei at dose 320(mg/kg); Experiment I. The class given is functional.
The subject of experiment [18] is Mus musculus. As to the kind of experiment: Mean survival time of the treated mice (Mus musculus) beyond that of the control animals against Plasmodium berghei at dose 20(mg/kg); Experiment II. It counts as functional.
Experiment [19] concerns Mus musculus. In words: Mean survival time of the treated mice (Mus musculus) beyond that of the control animals against Plasmodium berghei at dose 320(mg/kg); Survival beyond 60 days is considered curative; Experiment II; Survival beyond 60 days is considered curative (C). It counts as functional.
The subject of experiment [20] is Mus musculus. As to the kind of experiment: Mean survival time of the treated mice (Mus musculus) beyond that of the control animals against Plasmodium berghei at dose 40(mg/kg); Experiment I. It counts as functional.
Experiment [21] concerns Mus musculus. In words: Mean survival time of the treated mice (Mus musculus) beyond that of the control animals against Plasmodium berghei at dose 640(mg/kg); Experiment I. It counts as functional.
Experiment [22] has as its system Mus musculus. In words: Mean survival time of the treated mice (Mus musculus) beyond that of the control animals against Plasmodium berghei at dose 80(mg/kg); Experiment I. It counts as functional.
For experiment [23], the system named is Mus musculus. In words: Mean survival time of the treated mice (Mus musculus) beyond that of the control animals against Plasmodium berghei at dose 320(mg/kg); Survival beyond 60 days is considered curative; Experiment I. It counts as functional.
For experiment [24], the system named is Mus musculus. In words: Mean survival time of the treated mice (Mus musculus) beyond that of the control animals against Plasmodium berghei at dose 160 (mg/kg); Experiment II. It counts as functional.
Experiment [25] concerns Mus musculus. In words: Mean survival time of the treated mice (Mus musculus) beyond that of the control animals against Plasmodium berghei at dose 320(mg/kg); Survival beyond 60 days is considered curative; Experiment II; active(A). The class given is functional.
The test system of experiment [26] is Mus musculus. As to the kind of experiment: Mean survival time of the treated mice (Mus musculus) beyond that of the control animals against Plasmodium berghei at dose 640(mg/kg); Experiment II; Survival beyond 60 days is considered curative (C). It counts as functional.
Experiment [27] deals with Mus musculus. In words: Mean survival time of the treated mice (Mus musculus) beyond that of the control animals against Plasmodium berghei at dose 640(mg/kg); Experiment I; not active. The class given is functional.

Data on four molecules can be found in ChEMBL document CHEMBL1126302, “Dispiro-1,2,4,5-tetraoxanes: a new class of antimalarial peroxides” (J Med Chem, 1992).

Usually IC50 stands for the concentration needed to halve the response being measured. Broadly, the ED50 is the dose at which the effect has come halfway, by size or by number of responders.

SMILES strings stand for the structures. Calls of active or inactive are those of the source.

For `C[C@@H]1CC[C@H]2[C@@H](C)C(=O)O[C@@H]3O[C@@]4(C)CC[C@@H]1[C@]32OO4` [ARTEMISININ], the values for the IC50 in experiment [1] and in experiment [4] were 2.2 nM and 4.7 nM, respectively. In addition, the T-C in experiment [2] is 2 days; in experiment [3] it was 2.3 days; in experiment [7], 1.7 days; in experiment [8] it was 5.1 days; in [9] it was 3.9 days; in experiment [10], 1.5 days. Moreover, the Resistance index in [5] is 0.47. Further, the ED50 in experiment [6] turned out to be 607 mg/kg.
Consider `C[C@@H]1CCCCC12OOC1(CCCC[C@@H]1C)OO2` (stereo partly specified) [WR-148999], for which the IC50 in experiment [1] came out at 3.4 nM; in experiment [4], 6.9 nM. Further, the T-C stood at 0.2 days in experiment [11]; 9.6 days in experiment [12]; 12 days in experiment [13]; 1.2 days in experiment [14]; 5 days in [15]; 5 days in experiment [16]. In addition, the T-C in experiment [17] was 1 days; in [18], 0.7 days; in experiment [19] it was 3 days; in experiment [20], 1.8 days; in experiment [21] it was 3 days; in [22], 1.6 days. Besides, the Resistance index in experiment [5] is 0.49. For the same molecule, the ED50 in [6] was determined as 382 mg/kg.
In the case of `CC1CC(C)CC2(C1)OOC1(CC(C)CC(C)C1)OO2` (stereo unspecified), the IC50 in experiment [1] is 13 nM; in [4] it was 50 nM. Also, the T-C was found to be 1 days in experiment [23]; 1.5 days in experiment [11]; 5.5 days in experiment [12]; 5.8 days in experiment [24]; 1 days in experiment [14]; 3.8 days in experiment [16]. Also, the T-C was determined as 7.4 days in experiment [25]; 2 days in experiment [26]; 0.6 days in experiment [18]; 1.3 days in [20]; 2.4 days in experiment [22]. Further, the Resistance index in experiment [5] turned out to be 0.26. In addition, in experiment [27], the T-C entry was “inactive”.
For `CC1CCC2(CC1)OOC1(CCC(C)CC1)OO2` (stereo unspecified), the IC50 in [1] amounted to 58 nM; in experiment [4], 8.2 nM. Further, the T-C in experiment [11] came out at 0.1 days; in experiment [12], 2.4 days; in [24] it was 3.2 days; in experiment [14], 0.5 days; in experiment [15], 1 days; in [16], 2 days. For the same molecule, the T-C came out at 13 days in experiment [25]; 1.9 days in experiment [17]; 1 days in [27]; 0.3 days in experiment [18]; 0.4 days in experiment [20]; 0.1 days in experiment [22]. In addition, the Resistance index in experiment [5] stood at 7.1.
